Experimental data reported in paper PMC5846678 (Bioorganic & medicinal chemistry letters, 2017).

Experiments:
[1] = pharmacokinetic analysis, DIPG mice models; cited from earlier work
IGF1R/IR [2] = experiment: biodistribution in rats 120 min post injection; format: in vivo, Sprague-Dawley rats
IGF1R/IR [3] = experiment: microPET imaging in rats; format: in vivo, Sprague-Dawley rats; details: time frames 1-10 min and 81-90 min, tail vein injection
How it was run: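 Anaesthetised male Sprague-Dawley rats (N = 2) were imaged on an Inveon microPET after tail-vein injection of 0.2 ± 0.05 mCi 18F-labelled test compound in 5% ethanol/normal saline, with acquisition starting at injection. A 68Ge transmission scan provided attenuation correction. List-mode data were collected for 90 min, Fourier-rebinned, reconstructed by filtered back-projection and expressed as nCi/cc. Coronal images were summed 0–10 and 81–90 min. ROI time-activity curves covered heart, muscles and brain.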

IGF1R/IR [4] = experiment: microPET imaging in mice; format: in vivo, C57BL/6 mice
How it was run: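 Male C57BL/6 mice (N = 2) under anaesthesia on an Inveon microPET. The 18F-labelled test compound was formulated in 5% ethanol/normal saline and sterile-filtered. 0.2 ± 0.05 mCi was given via tail vein at the start of acquisition. A 68Ge transmission scan was used for attenuation correction. List-mode data were collected for 60 min, Fourier-rebinned, reconstructed by filtered back-projection and expressed as nCi/cc. Images were summed 0–10 and 0–60 min. ROI time-activity curves were drawn for brain, heart, muscle and thalamus.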

IGF1R = details: autoradiography; cited from earlier work

Structure (SMILES) | concentration in tumor tissue [1] | binding in lung (IGF1R/IR [2]) | binding in spleen (IGF1R/IR [2]) | binding in stomach (IGF1R/IR [2]) | bone uptake ([18F]defluorination) (IGF1R/IR [2]) | radioactivity in brain (IGF1R/IR [2]) | uptake in heart (IGF1R/IR [2]) | uptake in large intestine (IGF1R/IR [2]) | uptake in liver (IGF1R/IR [2]) | uptake in pancreas (IGF1R/IR [2]) | uptake in small intestine (IGF1R/IR [2]) | radioligand accumulation in brain (IGF1R/IR [3]) | brain activity of the radiotracer (IGF1R/IR [4]; microPET) | uptake in heart (IGF1R/IR [4]; microPET) | uptake in muscles (IGF1R/IR [4]; microPET) | time of peak brain level of activity post-injection (IGF1R/IR [4]; microPET time activity curves) | binding in grade IV glioblastoma (GBM) in comparison to control brain tissues (IGF1R)
C[C@@]1(C(=O)Nc2ccc(F)nc2)CCCN1c1nc(Nc2cc(C3CC3)n[nH]2)c2cccn2n1 [BMS-754807] | low concentration | – | – | – | – | – | – | – | – | – | – | – | – | – | – | – | –
C[C@@]1(C(=O)Nc2ccc([18F])nc2)CCCN1c1nc(Nc2cc(C3CC3)[nH]n2)c2cccn2n1 [[^18F]BMS-754807] | – | negligible binding | negligible binding | low binding | no bone uptake | low levels of radioactivity | significant uptake | moderate uptake | moderate uptake | significant uptake | unusually higher uptake | negligible | no noticeable brain activity | High uptake | High uptake | less than 1 min | 5.25 times
